Results: ChEMBL document CHEMBL1140177 (J Med Chem, 2008)
≈ marks a conversion by molar mass, not a printed value.

What was measured:
[1] = system: Human immunodeficiency virus 1; assay: Antiviral activity against wild type HIV1 infected in human MT4 cells after 72 hrs in presence of 10% fetal bovine serum; format: functional; conditions: Human immunodeficiency virus 1, MT4, 72 h; read-out: CIC95
Method in brief: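 MT-4 human T-lymphoid cells in RPMI 1640 with 10% FBS. CIC95 is the concentration that inhibits viral spread by >95%. Values are either geometric means of two determinations or given with standard deviations for n > 3 or n > 50.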

[2] = system: Human immunodeficiency virus 1; assay: Antiviral activity against HIV1 with reverse transcriptase K103N mutant infected in human MT4 cells after 72 hrs in presence of 10% fetal bovine serum; format: functional; conditions: Human immunodeficiency virus 1, MT4, 72 h; read-out: CIC95
Method in brief: (§1)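 Mutant HIV-1 spread was assayed in MT-4 human T-lymphoid cells kept in RPMI 1640 with 10% FBS. CIC95 is the concentration that inhibits viral spread by >95%. Values are geometric means of two determinations, or mean with standard deviation where n > 3. Cytotoxicity was checked up to an assay limit of 8.3 µM.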

[3] = system: Human immunodeficiency virus 1; assay: Antiviral activity against HIV1 with reverse transcriptase Y181C mutant infected in human MT4 cells after 72 hrs in presence of 10% fetal bovine serum; format: functional; conditions: Human immunodeficiency virus 1, MT4, 72 h; read-out: CIC95; method in brief: as §1
[4] = system: Human immunodeficiency virus 1; assay: Antiviral activity against wild type HIV1 infected in human MT4 cells after 72 hrs in presence of 50% normal human serum; format: functional; conditions: Human immunodeficiency virus 1, MT4, 72 h; read-out: CIC95
Method in brief: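 MT-4 human T-lymphoid cells in RPMI 1640 with 50% NHS. CIC95 is the concentration that inhibits viral spread by >95%. Values are either geometric means of two determinations or given with standard deviations for n > 3 or n > 50.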

[5] = system: Human immunodeficiency virus 1; assay: Antiviral activity against HIV1 with reverse transcriptase K103N mutant in presence of 40% normal human serum; format: functional, organism-based
Canis familiaris [6] = species: Canis familiaris; assay: Toxicity in cardiovascular dog model assessed as effect on QTc intervals; format: organism-based, Canis lupus familiaris, Heart; conditions: in vivo
Method in brief: (§2)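 Conscious dog cardiovascular model, with QTc, heart rate and blood pressure monitored at plasma levels up to 55 µM.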

[7] = system: Human immunodeficiency virus 1; assay: Antiviral activity against HIV1 with reverse transcriptase V106A mutant in presence of 40% normal human serum; format: functional, organism-based
[8] = system: Human immunodeficiency virus 1; assay: Antiviral activity against HIV1 with reverse transcriptase G190S mutant in presence of 40% normal human serum; format: functional, organism-based
[9] = Clearance in rhesus monkey at 10 mg/kg, po and 2 mg/kg, iv; format: ADME, organism-based, Macaca mulatta; conditions: in vivo
[10] = Clearance in Sprague-Dawley rat at 10 mg/kg, po and 3 mg/kg, iv; format: ADME, organism-based; conditions: in vivo
Method in brief: (§3)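 Three Sprague-Dawley rats, averaged. Oral dose 10 mpk in 0.5% methocel; intravenous dose 3 mpk in DMSO. Individual values within 25% of mean.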

[11] = system: Human immunodeficiency virus 1; assay: Antiviral activity against HIV1 with reverse transcriptase K101E/G190A mutant in presence of 40% normal human serum; format: functional, organism-based
[12] = Oral bioavailability in Beagle dog at 10 mg/kg; format: ADME, organism-based, Canis lupus familiaris; conditions: in vivo
Method in brief: (§4)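 Three beagle dogs, averaged. Oral dose 10 mpk in 0.5% methocel; intravenous dose 2 mpk in DMSO. Individual values within 25% of mean.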

Canis familiaris [13] = assay: Half life in Beagle dog at 10 mg/kg, po and 2 mg/kg, iv; format: ADME, organism-based, Canis lupus familiaris; conditions: in vivo; method in brief: as §4
[14] = system: Human immunodeficiency virus 1; assay: Antiviral activity against HIV1 with reverse transcriptase K103N/P225H mutant in presence of 40% normal human serum; format: functional, organism-based
[15] = system: Human immunodeficiency virus 1; assay: Antiviral activity against HIV1 with reverse transcriptase K103N/G190A mutant in presence of 40% normal human serum; format: functional, organism-based
[16] = system: Human immunodeficiency virus 1; assay: Antiviral activity against HIV1 with reverse transcriptase Y181C/G190A mutant in presence of 40% normal human serum; format: functional, organism-based
Canis familiaris [17] = species: Canis familiaris; assay: Toxicity in cardiovascular dog model assessed as effect on heart rate; format: organism-based, Canis lupus familiaris; conditions: in vivo; method in brief: as §2
[18] = AUC in Sprague-Dawley rat at 10 mg/kg, po; format: ADME, organism-based; parameters: dose 10 mg/kg, route oral; conditions: plasma
[19] = system: Human immunodeficiency virus 1; assay: Antiviral activity against HIV1 with reverse transcriptase F227L mutant in presence of 40% normal human serum; format: functional, organism-based
[20] = Volume of distribution in Beagle dog at 10 mg/kg, po and 2 mg/kg, iv; format: ADME, organism-based, Canis lupus familiaris; conditions: in vivo; method in brief: as §4
[21] = system: Human immunodeficiency virus 1; assay: Antiviral activity against HIV1 with reverse transcriptase V179E mutant in presence of 40% normal human serum; format: functional, organism-based
[22] = AUC in Beagle dog at 10 mg/kg, po; format: ADME, organism-based, Canis lupus familiaris; parameters: dose 10 mg/kg, route oral; conditions: plasma; method in brief: as §4
[23] = system: Human immunodeficiency virus 1; assay: Antiviral activity against HIV1 with reverse transcriptase G190A mutant in presence of 40% normal human serum; format: functional, organism-based
[24] = system: Human immunodeficiency virus 1; assay: Antiviral activity against wild type HIV1 in presence of 40% normal human serum; format: functional, organism-based
Method in brief: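 Monogram Bioscience PhenoScreen cell-culture assay run with 40% NHS. […] Value is the geometric mean of n = 2.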

[25] = system: Human immunodeficiency virus 1; assay: Antiviral activity against HIV1 with reverse transcriptase P236L mutant in presence of 40% normal human serum; format: functional, organism-based
[26] = Oral bioavailability in Sprague-Dawley rat at 10 mg/kg; format: ADME, organism-based; conditions: in vivo
Canis familiaris [27] = species: Canis familiaris; assay: Toxicity in cardiovascular dog model assessed as effect on blood pressure; format: organism-based, Canis lupus familiaris; conditions: in vivo; method in brief: as §2
[28] = AUC in rhesus monkey at 10 mg/kg, po; format: ADME, organism-based, Macaca mulatta; parameters: dose 10 mg/kg, route oral; conditions: plasma
[29] = system: Human immunodeficiency virus 1; assay: Antiviral activity against HIV1 with reverse transcriptase K103N/Y181C mutant in presence of 40% normal human serum; format: functional, organism-based
[30] = Volume of distribution in Sprague-Dawley rat at 10 mg/kg, po and 3 mg/kg, iv; format: ADME, organism-based; conditions: in vivo; method in brief: as §3
[31] = Oral bioavailability in rhesus monkey at 10 mg/kg; format: ADME, organism-based, Macaca mulatta; conditions: in vivo
[32] = system: Human immunodeficiency virus 1; assay: Antiviral activity against HIV1 with reverse transcriptase K103N/Y181C/G190A mutant in presence of 40% normal human serum; format: functional, organism-based
[33] = Volume of distribution in rhesus monkey at 10 mg/kg, po and 2 mg/kg, iv; format: ADME, organism-based, Macaca mulatta; conditions: in vivo
[34] = Solubility at pH 2; format: physicochemical; conditions: buffer
[35] = system: Human immunodeficiency virus 1; assay: Antiviral activity against HIV1 with reverse transcriptase K103N/V179E mutant in presence of 40% normal human serum; format: functional, organism-based
[36] = system: Human immunodeficiency virus 1; assay: Antiviral activity against HIV1 with reverse transcriptase L100I mutant in presence of 40% normal human serum; format: functional, organism-based
[37] = Clearance in Beagle dog at 10 mg/kg, po and 2 mg/kg, iv; format: ADME, organism-based, Canis lupus familiaris; conditions: in vivo; method in brief: as §4
[38] = system: Human immunodeficiency virus 1; assay: Antiviral activity against HIV1 with reverse transcriptase Y181C mutant in presence of 40% normal human serum; format: functional, organism-based
[39] = system: Human immunodeficiency virus 1; assay: Antiviral activity against HIV1 with reverse transcriptase Y188L mutant in presence of 40% normal human serum; format: functional, organism-based
Rattus norvegicus = assay: Half life in Sprague-Dawley rat at 10 mg/kg, po and 3 mg/kg, iv; format: ADME, organism-based; conditions: in vivo; method in brief: as §3
[40] = molecular target: Human immunodeficiency virus type 1 reverse transcriptase (Human immunodeficiency virus 1, UniProt Q72547, Y181C); assay: Inhibition of HIV1 RT polymerase Y181C mutant by SPA
[41] = molecular target: Human immunodeficiency virus type 1 reverse transcriptase (Human immunodeficiency virus 1, UniProt Q72547); assay: Inhibition of wild type HIV1 RT polymerase by SPA
[42] = molecular target: Human immunodeficiency virus type 1 reverse transcriptase (Human immunodeficiency virus 1, UniProt Q72547, K103N); assay: Inhibition of HIV1 RT polymerase K103N mutant by SPA

Molecule `N#Cc1cc(Cl)cc(Oc2cc(OCc3n[nH]c4ccccc34)ccc2Cl)c1` has an IC95 [1] of 22.6 nM, an IC95 [2] of 33 nM and an IC95 [3] of 102 nM. For the same molecule, the IC95 [4] was 114 nM.

With `N#Cc1cc(Cl)cc(Oc2cc(OCc3n[nH]c4nc(N)ccc34)ccc2Cl)c1` the IC50 [5] was 4.4 nM, the Activity (Canis familiaris [6]) was “Non-toxic” and the IC50 [7] was 147 nM. It also gave an IC50 [8] of 7.6 nM, a clearance [9] of 15.8 mL/min/kg and a clearance [10] of 9 mL/min/kg. For the same molecule, the IC50 [11] was 10.1 nM, the bioavailability [12] was 47% and the t1/2 (Canis familiaris [13]) was 3.9 h. It also gave an IC50 [14] of 1.2 nM, an IC50 [15] of 9.6 nM and an IC50 [16] of 14.8 nM. The IC95 [1] was 8.4 nM, the Activity (Canis familiaris [17]) was “Non-toxic” and the AUC [18] was 22.7 µM·h. For the same molecule, the IC50 [19] was 0.7 nM, the Vd [20] was 1.7 L/kg and the IC50 [21] was 5 nM. The AUC [22] was 31.3 µM·h, the IC50 [23] was 1.5 nM and the IC50 [24] was 1.35 nM. For the same molecule, the IC50 [25] was 4.2 nM, the bioavailability [26] was 52% and the Activity (Canis familiaris [27]) was “Non-toxic”. The AUC [28] was 0.3 µM·h, the IC50 [29] was 84 nM and the Vd [30] was 2 L/kg. It also gave a bioavailability [31] of 1%, an IC50 [32] of 98.3 nM and a Vd [33] of 1.9 L/kg. It also gave an IC95 [2] of 11.4 nM, a solubility [34] of 10 µg/mL (≈ 23.5 µM) and an IC95 [3] of 19 nM. The IC50 [35] was 9.6 nM, the IC50 [36] was 1.8 nM and the clearance [37] was 5.8 mL/min/kg. For the same molecule, the IC50 [38] was 5.6 nM, the IC50 [39] was > 1000 nM and the t1/2 (Rattus norvegicus) was 3.5 h. The IC95 [4] was 34 nM.

Work on `N#Cc1cc(Cl)cc(Oc2cc(OCc3n[nH]c4ccncc34)ccc2Cl)c1` yielded an IC50 [40] of 6.2 nM, an IC95 [1] of 169 nM and an IC50 [41] of 1.2 nM. For the same molecule, the IC50 [42] was 3.8 nM, the IC95 [2] was 922 nM and the IC95 [3] was 278 nM. It also gave an IC95 [4] of 307 nM.
